Measurements taken from ChEMBL document CHEMBL3400094, “Synthesis and SAR study of potent and selective PI3Kδ inhibitors” (Bioorg Med Chem Lett, 2015).

Legend:
[1] = target: T1, Phosphatidylinositol 4,5-bisphosphate 3-kinase catalytic subunit delta isoform (Homo sapiens, UniProt O00329); assay: Inhibition of PI3Kdelta (unknown origin) by biochemical Alphascreen assay
T1 sequence (O00329 whole entry): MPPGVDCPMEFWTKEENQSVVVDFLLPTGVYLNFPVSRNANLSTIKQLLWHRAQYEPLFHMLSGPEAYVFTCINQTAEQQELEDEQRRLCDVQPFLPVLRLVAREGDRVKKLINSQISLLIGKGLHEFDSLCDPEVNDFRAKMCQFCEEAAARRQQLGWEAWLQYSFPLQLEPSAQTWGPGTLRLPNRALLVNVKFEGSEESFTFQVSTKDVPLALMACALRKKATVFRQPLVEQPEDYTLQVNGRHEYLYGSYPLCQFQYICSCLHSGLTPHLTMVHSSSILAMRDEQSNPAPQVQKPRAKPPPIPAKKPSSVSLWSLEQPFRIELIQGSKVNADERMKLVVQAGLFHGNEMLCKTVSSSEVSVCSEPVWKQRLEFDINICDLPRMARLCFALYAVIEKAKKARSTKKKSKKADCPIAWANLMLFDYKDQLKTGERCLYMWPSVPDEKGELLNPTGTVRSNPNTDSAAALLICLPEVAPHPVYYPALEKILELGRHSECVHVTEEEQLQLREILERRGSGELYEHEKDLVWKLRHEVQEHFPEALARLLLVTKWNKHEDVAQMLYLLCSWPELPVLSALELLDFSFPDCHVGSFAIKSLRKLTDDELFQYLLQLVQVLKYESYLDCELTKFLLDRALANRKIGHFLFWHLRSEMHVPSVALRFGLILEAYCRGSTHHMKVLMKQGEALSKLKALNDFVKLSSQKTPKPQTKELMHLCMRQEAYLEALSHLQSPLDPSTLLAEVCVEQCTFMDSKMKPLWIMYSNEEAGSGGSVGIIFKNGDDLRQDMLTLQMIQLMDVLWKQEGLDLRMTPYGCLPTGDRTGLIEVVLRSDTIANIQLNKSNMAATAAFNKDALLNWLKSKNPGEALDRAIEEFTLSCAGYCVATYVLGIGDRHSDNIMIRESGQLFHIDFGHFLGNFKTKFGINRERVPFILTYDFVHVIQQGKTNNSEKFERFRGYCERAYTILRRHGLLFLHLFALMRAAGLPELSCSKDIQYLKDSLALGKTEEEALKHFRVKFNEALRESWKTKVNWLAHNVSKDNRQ

[2] = target: Phosphatidylinositol 4,5-bisphosphate 3-kinase catalytic subunit gamma isoform (Homo sapiens, UniProt P48736); assay: Inhibition of PI3Kgamma (unknown origin) by biochemical Alphascreen assay
[3] = target: Phosphatidylinositol 4,5-bisphosphate 3-kinase catalytic subunit beta isoform (Homo sapiens, UniProt P42338); assay: Inhibition of PI3Kbeta (unknown origin) by biochemical Alphascreen assay
[4] = target: Phosphatidylinositol 4,5-bisphosphate 3-kinase catalytic subunit alpha isoform (Homo sapiens, UniProt P42336); assay: Inhibition of PI3Kalpha (unknown origin) by biochemical Alphascreen assay
[5] = target: T1, Phosphatidylinositol 4,5-bisphosphate 3-kinase catalytic subunit delta isoform; assay: Inhibition of PI3Kdelta (unknown origin) assessed as inhibition of AKT phosphorylation by cell-based HTRF assay
[6] = Clearance in Sprague-Dawley rat at 0.5 mg/kg, iv and 2 to 10 mg/kg, po; format: ADME, organism-based; conditions: in vivo
Outline: (§1)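 Male Sprague-Dawley rats, n=3. Compounds formulated for iv dosing at 0.5 mg/kg or oral dosing at 2-10 mg/kg.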

[7] = Oral bioavailability in Sprague-Dawley rat at 2 to 10 mg/kg; format: ADME, organism-based; conditions: in vivo; outline: as §1
[8] = Metabolic stability assessed as glutathione adduct formation of SO2Me after 30 mins; format: ADME; conditions: 0.5 h

Phosphatidylinositol 4,5-bisphosphate 3-kinase catalytic subunit beta isoform, sequence (P42338 whole entry, canonical isoform): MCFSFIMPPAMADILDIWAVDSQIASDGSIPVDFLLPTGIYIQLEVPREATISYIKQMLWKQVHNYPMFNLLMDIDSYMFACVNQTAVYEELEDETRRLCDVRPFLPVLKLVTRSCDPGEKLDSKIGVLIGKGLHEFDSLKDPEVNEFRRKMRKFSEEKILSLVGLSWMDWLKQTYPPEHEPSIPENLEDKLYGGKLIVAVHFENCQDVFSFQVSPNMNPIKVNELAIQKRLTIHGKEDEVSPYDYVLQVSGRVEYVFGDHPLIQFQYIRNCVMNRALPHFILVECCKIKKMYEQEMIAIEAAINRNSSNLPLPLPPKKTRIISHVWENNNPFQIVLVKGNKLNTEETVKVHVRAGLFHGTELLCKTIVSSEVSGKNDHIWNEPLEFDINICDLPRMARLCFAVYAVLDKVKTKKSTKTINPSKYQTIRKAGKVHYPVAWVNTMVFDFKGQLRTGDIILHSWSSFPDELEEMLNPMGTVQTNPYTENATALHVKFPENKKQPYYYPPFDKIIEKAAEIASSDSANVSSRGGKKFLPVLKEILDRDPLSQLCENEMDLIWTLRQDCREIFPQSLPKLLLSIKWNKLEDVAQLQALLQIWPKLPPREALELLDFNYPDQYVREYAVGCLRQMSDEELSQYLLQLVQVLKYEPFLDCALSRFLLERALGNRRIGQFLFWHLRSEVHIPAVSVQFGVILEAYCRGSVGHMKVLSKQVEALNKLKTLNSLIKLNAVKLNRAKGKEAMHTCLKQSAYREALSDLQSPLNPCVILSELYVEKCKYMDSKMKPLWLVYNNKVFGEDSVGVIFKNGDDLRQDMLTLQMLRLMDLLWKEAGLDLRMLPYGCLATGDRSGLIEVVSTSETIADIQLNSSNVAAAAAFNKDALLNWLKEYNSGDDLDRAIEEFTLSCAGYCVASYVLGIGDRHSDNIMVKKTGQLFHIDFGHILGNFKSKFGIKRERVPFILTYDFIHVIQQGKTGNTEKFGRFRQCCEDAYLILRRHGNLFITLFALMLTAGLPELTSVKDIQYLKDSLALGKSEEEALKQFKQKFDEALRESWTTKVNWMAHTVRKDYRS
Phosphatidylinositol 4,5-bisphosphate 3-kinase catalytic subunit alpha isoform, sequence (P42336 whole entry, canonical isoform): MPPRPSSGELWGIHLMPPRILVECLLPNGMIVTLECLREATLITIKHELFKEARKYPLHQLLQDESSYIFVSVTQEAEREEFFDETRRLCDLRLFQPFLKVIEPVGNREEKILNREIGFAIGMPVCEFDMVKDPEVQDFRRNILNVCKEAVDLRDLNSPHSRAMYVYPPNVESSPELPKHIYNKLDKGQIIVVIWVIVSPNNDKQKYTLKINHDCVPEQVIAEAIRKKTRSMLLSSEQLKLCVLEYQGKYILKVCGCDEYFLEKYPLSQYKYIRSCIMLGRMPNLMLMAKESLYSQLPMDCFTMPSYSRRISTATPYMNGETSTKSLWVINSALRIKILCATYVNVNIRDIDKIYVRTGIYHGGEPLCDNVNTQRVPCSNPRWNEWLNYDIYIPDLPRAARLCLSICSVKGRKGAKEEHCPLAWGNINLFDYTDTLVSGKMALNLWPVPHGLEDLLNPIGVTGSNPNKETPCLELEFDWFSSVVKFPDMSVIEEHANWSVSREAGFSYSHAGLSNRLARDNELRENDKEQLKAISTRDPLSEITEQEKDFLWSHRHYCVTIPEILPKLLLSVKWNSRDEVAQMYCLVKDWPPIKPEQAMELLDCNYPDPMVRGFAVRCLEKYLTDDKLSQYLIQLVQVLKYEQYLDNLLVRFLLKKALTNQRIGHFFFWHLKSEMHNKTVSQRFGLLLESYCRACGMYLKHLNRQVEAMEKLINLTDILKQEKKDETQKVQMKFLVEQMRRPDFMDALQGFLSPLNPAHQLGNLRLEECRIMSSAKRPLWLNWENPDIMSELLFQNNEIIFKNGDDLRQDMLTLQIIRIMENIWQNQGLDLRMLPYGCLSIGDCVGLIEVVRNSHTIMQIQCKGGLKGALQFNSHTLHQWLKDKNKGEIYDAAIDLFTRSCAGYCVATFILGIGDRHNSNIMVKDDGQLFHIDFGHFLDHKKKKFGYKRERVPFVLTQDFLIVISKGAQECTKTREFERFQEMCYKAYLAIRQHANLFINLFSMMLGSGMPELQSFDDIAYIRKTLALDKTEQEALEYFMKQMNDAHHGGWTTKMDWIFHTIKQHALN
Phosphatidylinositol 4,5-bisphosphate 3-kinase catalytic subunit gamma isoform, sequence (P48736 whole entry, canonical isoform): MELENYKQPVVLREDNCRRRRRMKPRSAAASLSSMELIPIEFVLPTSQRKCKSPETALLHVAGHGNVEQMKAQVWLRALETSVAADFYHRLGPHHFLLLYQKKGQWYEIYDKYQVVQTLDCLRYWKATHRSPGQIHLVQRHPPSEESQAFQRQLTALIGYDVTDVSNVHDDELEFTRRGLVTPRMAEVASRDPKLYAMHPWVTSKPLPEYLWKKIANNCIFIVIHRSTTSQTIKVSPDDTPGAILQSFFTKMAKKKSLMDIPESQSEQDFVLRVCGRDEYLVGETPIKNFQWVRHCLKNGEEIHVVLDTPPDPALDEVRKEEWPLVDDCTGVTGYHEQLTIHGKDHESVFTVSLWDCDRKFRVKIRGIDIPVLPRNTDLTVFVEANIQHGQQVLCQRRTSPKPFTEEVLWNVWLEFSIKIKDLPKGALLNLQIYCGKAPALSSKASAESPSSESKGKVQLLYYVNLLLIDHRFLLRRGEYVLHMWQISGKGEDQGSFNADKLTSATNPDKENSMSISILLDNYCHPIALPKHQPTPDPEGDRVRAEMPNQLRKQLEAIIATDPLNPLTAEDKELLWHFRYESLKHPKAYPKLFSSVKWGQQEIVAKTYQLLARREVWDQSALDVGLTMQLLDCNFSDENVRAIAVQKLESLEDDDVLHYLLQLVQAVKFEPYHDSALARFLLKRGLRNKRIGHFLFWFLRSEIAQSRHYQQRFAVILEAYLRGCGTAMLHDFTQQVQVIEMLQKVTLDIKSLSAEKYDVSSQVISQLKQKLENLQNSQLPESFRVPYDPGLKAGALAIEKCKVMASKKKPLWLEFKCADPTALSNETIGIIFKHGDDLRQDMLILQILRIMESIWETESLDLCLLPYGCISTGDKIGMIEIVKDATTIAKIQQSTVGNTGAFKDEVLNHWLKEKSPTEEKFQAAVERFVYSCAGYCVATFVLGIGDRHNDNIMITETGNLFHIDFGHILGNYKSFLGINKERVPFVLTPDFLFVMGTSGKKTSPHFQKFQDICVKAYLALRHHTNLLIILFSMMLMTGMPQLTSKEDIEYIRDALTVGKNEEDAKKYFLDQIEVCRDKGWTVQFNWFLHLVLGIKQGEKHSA

| IC50 [1] | IC50 [2] | IC50 [3] | IC50 [4] | IC50 [5] | clearance [6] | bioavailability [7] | Stability [8] | SMILES |
| --- | --- | --- | --- | --- | --- | --- | --- | --- |
| 0.4 nM | 120 nM | 460 nM | 1200 nM | 3.1 nM | – | – | – | CC(Nc1ncnc(N)c1C#N)c1nc2ccc(F)cc2c(NCCO)c1-c1ccccc1 (racemic) |
| 1.7 nM | 1600 nM | 5000 nM | 1600 nM | – | – | – | – | C[C@H](Nc1ncnc(N)c1C#N)c1nc2ccc(F)cc2c(NCCN(C)C)c1-c1ccccc1 |
| 4 nM | 250 nM | 230 nM | 1370 nM | 11 nM | – | – | – | CC(Nc1ncnc(N)c1C#N)c1nc2ccc(F)cc2c(Cl)c1-c1ccccn1 (racemic) |
| 8.8 nM | 1100 nM | > 20000 nM | > 20000 nM | – | – | – | – | CC(Nc1ncnc(N)c1C#N)c1nc2ccc(F)cc2cc1-c1ccccn1 (racemic) |
| 15 nM | > 20000 nM | > 20000 nM | > 20000 nM | – | 3.5 mL/min/kg | – | – | Cc1cccnc1-c1c(-c2ccccn2)c([C@H](C)Nc2ncnc(N)c2C#N)nc2ccc(F)cc12 |
| 1.2 nM | 11 nM | 8.2 nM | 420 nM | 0.8 nM | – | – | – | COc1c(-c2ccccc2)c([C@H](C)Nc2ncnc(N)c2C#N)nc2ccc(F)cc12 |
| 8.3 nM | 1420 nM | 240 nM | 4400 nM | 12 nM | – | – | – | CC(Nc1ncnc(N)c1C#N)c1nc2ccc(F)cc2c(C#N)c1-c1ccccn1 (racemic) |
| 2.5 nM | 380 nM | 160 nM | 620 nM | – | – | – | – | C[C@H](Nc1ncnc(N)c1C#N)c1nc2ccc(F)cc2c([S+]([O-])CCO)c1-c1ccccc1 (some centres not stated) |
| 1.2 nM | 200 nM | 80 nM | 830 nM | 1.2 nM | – | – | – | C[C@H](Nc1ncnc(N)c1C#N)c1nc2ccc(F)cc2c(N2CCOCC2)c1-c1ccccn1 |
| 16 nM | 210 nM | > 20000 nM | > 20000 nM | 2.8 nM | 11.7 mL/min/kg | 15% | – | CC(Nc1ncnc(N)c1C#N)c1nc2ccc(F)cc2c(O)c1-c1ccccc1 (racemic) |
| 0.6 nM | 13 nM | 420 nM | 1080 nM | 2.4 nM | – | – | – | COCCNc1c(-c2ccccc2)c([C@H](C)Nc2ncnc(N)c2C#N)nc2ccc(F)cc12 |
| 1.4 nM | 290 nM | 710 nM | 1150 nM | 3.6 nM | – | – | – | CC(Nc1ncnc(N)c1C#N)c1nc2ccc(F)cc2c(N(C)C)c1-c1ccccn1 (racemic) |
| 0.7 nM | 220 nM | 510 nM | 920 nM | 0.1 nM | 167 mL/min/kg | – | Unstable | C[C@H](Nc1ncnc(N)c1C#N)c1nc2ccc(F)cc2c(S(C)(=O)=O)c1-c1ccccc1 |
| – | – | – | – | – | 0.95 mL/min/kg | 51% | – | C[C@H](Nc1ncnc(N)c1C#N)c1nc2ccc(F)cc2c(-c2ccccn2)c1-c1ccccn1 |
| 0.2 nM | 19 nM | 500 nM | 900 nM | 0.5 nM | – | – | – | C[C@H](Nc1ncnc(N)c1C#N)c1nc2ccc(F)cc2c(NCCS(C)(=O)=O)c1-c1ccccc1 |
| 18 nM | 510 nM | 280 nM | 1210 nM | 1.4 nM | – | – | – | C[C@H](Nc1ncnc(N)c1C#N)c1nc2ccc(F)cc2c(N2CC(O)C2)c1-c1ccccn1 |
| 16 nM | 4950 nM | 4030 nM | – | 3.1 nM | – | – | – | COCc1c(-c2ccccn2)c([C@H](C)Nc2ncnc(N)c2C#N)nc2ccc(F)cc12 |
